System: U2OS
Test: Multiplex assay against U2OS
Type: toxicity, cell-based
Details: human
In short: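 Cells stained live at seeding with Hoechst33342, BioTracker Green Microtubule Cytoskeleton Dye, MitoTracker Red and Annexin V Alexa Fluor 680 were imaged on a CQ1 microscope at 37°C and 5% CO2 after compound addition. Their classification by CellPathfinder machine-learning gating ran from Hoechst high-intensity objects versus normal cells, to healthy, pyknosed or fragmented nuclei among normal cells, to mitotic or apoptotic among pyknosed cells. Tubulin, mitochondrial-mass and membrane-permeability phenotypes are per cents of healthy-nucleus cells.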

[1] = 12 h, 1 µM, compound concentration 1 uM, replicate 1
[2] = 12 h, 1 µM, compound concentration 1 uM, replicate 2
[3] = 12 h, 10 µM, compound concentration 10 uM, replicate 1
[4] = 12 h, 10 µM, compound concentration 10 uM, replicate 2
[5] = 24 h, 1 µM, compound concentration 1 uM, replicate 1
[6] = 24 h, 1 µM, compound concentration 1 uM, replicate 2
[7] = 24 h, 10 µM, compound concentration 10 uM, replicate 1
[8] = 24 h, 10 µM, compound concentration 10 uM, replicate 2
[9] = 48 h, 1 µM, compound concentration 1 uM, replicate 1
[10] = 48 h, 1 µM, compound concentration 1 uM, replicate 2
[11] = 48 h, 10 µM, compound concentration 10 uM, replicate 1
[12] = 48 h, 10 µM, compound concentration 10 uM, replicate 2

CC(/C=C1\SC(=S)N(CCCC(=O)Nc2ccc(C(=O)O)c(O)c2)C1=O)=C\c1ccccc1
Population Apoptotic (%) [1]: 53% | Population Fragmented Nuclei (%) [1]: 8% | Population Healthy Nuclei (%) [1]: 77% | Population Hoechst High Intensity Objects (%) [1]: 3% | Population Membrane Permeable-Phenotype (%) [1]: 7% | Population Mitochondria Different-Phenotype (%) [1]: 5% | Population Mitotic Cells (%) [1]: 46% | Population Normal (%) [1]: 96% | Population Pyknosed Nuclei (%) [1]: 13% | Population Tubulin-Different-Phenotype (%) [1]: 13% | Total Cell Count [1]: 154 | Population Apoptotic (%) [2]: 33% | Population Fragmented Nuclei (%) [2]: 10% | Population Healthy Nuclei (%) [2]: 81% | Population Hoechst High Intensity Objects (%) [2]: 6% | Population Mitochondria Different-Phenotype (%) [2]: 7% | Population Mitotic Cells (%) [2]: 66% | Population Normal (%) [2]: 93% | Population Pyknosed Nuclei (%) [2]: 7% | Population Tubulin-Different-Phenotype (%) [2]: 7% | Total Cell Count [2]: 65 | Population Apoptotic (%) [3]: 42% | Population Fragmented Nuclei (%) [3]: 7% | Population Healthy Nuclei (%) [3]: 86% | Population Hoechst High Intensity Objects (%) [3]: 9% | Population Membrane Permeable-Phenotype (%) [3]: 9% | Population Mitochondria Different-Phenotype (%) [3]: 5% | Population Mitotic Cells (%) [3]: 57% | Population Normal (%) [3]: 90% | Population Pyknosed Nuclei (%) [3]: 5% | Population Tubulin-Different-Phenotype (%) [3]: 8% | Total Cell Count [3]: 117 | Population Apoptotic (%) [4]: 44% | Population Fragmented Nuclei (%) [4]: 17% | Population Healthy Nuclei (%) [4]: 72% | Population Hoechst High Intensity Objects (%) [4]: 7% | Population Membrane Permeable-Phenotype (%) [4]: 6% | Population Mitochondria Different-Phenotype (%) [4]: 6% | Population Mitotic Cells (%) [4]: 55% | Population Normal (%) [4]: 92% | Population Pyknosed Nuclei (%) [4]: 10% | Population Tubulin-Different-Phenotype (%) [4]: 9% | Total Cell Count [4]: 88 | Population Apoptotic (%) [5]: 53% | Population Fragmented Nuclei (%) [5]: 6% | Population Healthy Nuclei (%) [5]: 83% | Population Hoechst High Intensity Objects (%) [5]: 4% | Population Membrane Permeable-Phenotype (%) [5]: 5% | Population Mitochondria Different-Phenotype (%) [5]: 9% | Population Mitotic Cells (%) [5]: 46% | Population Normal (%) [5]: 95% | Population Pyknosed Nuclei (%) [5]: 10% | Population Tubulin-Different-Phenotype (%) [5]: 5% | Total Cell Count [5]: 151 | Population Apoptotic (%) [6]: 54% | Population Fragmented Nuclei (%) [6]: 12% | Population Healthy Nuclei (%) [6]: 76% | Population Hoechst High Intensity Objects (%) [6]: 6% | Population Membrane Permeable-Phenotype (%) [6]: 4% | Population Mitochondria Different-Phenotype (%) [6]: 10% | Population Mitotic Cells (%) [6]: 45% | Population Normal (%) [6]: 93% | Population Tubulin-Different-Phenotype (%) [6]: 12% | Total Cell Count [6]: 64 | Population Apoptotic (%) [7]: 36% | Population Fragmented Nuclei (%) [7]: 11% | Population Healthy Nuclei (%) [7]: 81% | Population Hoechst High Intensity Objects (%) [7]: 5% | Population Membrane Permeable-Phenotype (%) [7]: 5% | Population Mitochondria Different-Phenotype (%) [7]: 8% | Population Mitotic Cells (%) [7]: 63% | Population Normal (%) [7]: 94% | Population Pyknosed Nuclei (%) [7]: 6% | Population Tubulin-Different-Phenotype (%) [7]: 6% | Total Cell Count [7]: 151 | Population Apoptotic (%) [8]: 44% | Population Fragmented Nuclei (%) [8]: 9% | Population Healthy Nuclei (%) [8]: 83% | Population Hoechst High Intensity Objects (%) [8]: 4% | Population Mitochondria Different-Phenotype (%) [8]: 14% | Population Mitotic Cells (%) [8]: 55% | Population Normal (%) [8]: 95% | Population Pyknosed Nuclei (%) [8]: 7% | Population Tubulin-Different-Phenotype (%) [8]: 14% | Total Cell Count [8]: 115 | Population Apoptotic (%) [9]: 61% | Population Fragmented Nuclei (%) [9]: 2% | Population Healthy Nuclei (%) [9]: 92% | Population Hoechst High Intensity Objects (%) [9]: 1% | Population Membrane Permeable-Phenotype (%) [9]: 1% | Population Mitochondria Different-Phenotype (%) [9]: 9% | Population Mitotic Cells (%) [9]: 38% | Population Normal (%) [9]: 98% | Population Pyknosed Nuclei (%) [9]: 5% | Population Tubulin-Different-Phenotype (%) [9]: 10% | Total Cell Count [9]: 142 | Population Apoptotic (%) [10]: 50% | Population Fragmented Nuclei (%) [10]: 7% | Population Healthy Nuclei (%) [10]: 84% | Population Hoechst High Intensity Objects (%) [10]: 4% | Population Membrane Permeable-Phenotype (%) [10]: 10% | Population Mitochondria Different-Phenotype (%) [10]: 14% | Population Mitotic Cells (%) [10]: 50% | Population Normal (%) [10]: 95% | Population Pyknosed Nuclei (%) [10]: 8% | Population Tubulin-Different-Phenotype (%) [10]: 14% | Total Cell Count [10]: 60 | Population Apoptotic (%) [11]: 31% | Population Fragmented Nuclei (%) [11]: 5% | Population Healthy Nuclei (%) [11]: 87% | Population Hoechst High Intensity Objects (%) [11]: 2% | Population Membrane Permeable-Phenotype (%) [11]: 2% | Population Mitochondria Different-Phenotype (%) [11]: 11% | Population Mitotic Cells (%) [11]: 68% | Population Normal (%) [11]: 97% | Population Pyknosed Nuclei (%) [11]: 7% | Population Tubulin-Different-Phenotype (%) [11]: 11% | Total Cell Count [11]: 241 | Population Apoptotic (%) [12]: 16% | Population Fragmented Nuclei (%) [12]: 4% | Population Healthy Nuclei (%) [12]: 92% | Population Hoechst High Intensity Objects (%) [12]: 0% | Population Membrane Permeable-Phenotype (%) [12]: 1% | Population Mitochondria Different-Phenotype (%) [12]: 17% | Population Mitotic Cells (%) [12]: 83% | Population Normal (%) [12]: 99% | Population Pyknosed Nuclei (%) [12]: 2% | Population Tubulin-Different-Phenotype (%) [12]: 19% | Total Cell Count [12]: 147
